Measurements reported in ChEMBL document CHEMBL4725241, “Discovery of BMS-986235/LAR-1219: A Potent Formyl Peptide Receptor 2 (FPR2) Selective Agonist for the Prevention of Heart Failure” (J Med Chem, 2020).
pEC50, pIC50: −log10 of the molar value. The source made the active and inactive calls. No cut-off for these calls is given here.

Assays:
fMet-Leu-Phe receptor = molecular target: T1, fMet-Leu-Phe receptor (Homo sapiens, UniProt P21462); test: Agonist activity at human FPR1 expressed in HEK 293 cells co-expressing Galpha15 measured every 1.5 sec for 80 sec by Fluo-4 NW staining based scanning fluorometric method; type: cell-based, HEK293
T1 sequence (P21462 whole entry): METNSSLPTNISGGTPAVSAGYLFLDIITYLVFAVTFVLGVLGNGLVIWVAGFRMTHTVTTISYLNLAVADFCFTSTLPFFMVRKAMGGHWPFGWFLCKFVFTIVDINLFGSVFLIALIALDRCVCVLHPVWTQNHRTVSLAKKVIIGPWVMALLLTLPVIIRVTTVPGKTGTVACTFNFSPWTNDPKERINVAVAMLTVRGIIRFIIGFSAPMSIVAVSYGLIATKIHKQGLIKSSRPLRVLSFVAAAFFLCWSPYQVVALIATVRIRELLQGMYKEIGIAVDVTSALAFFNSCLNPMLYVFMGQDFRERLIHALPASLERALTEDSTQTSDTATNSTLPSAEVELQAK

[1] = molecular target: T2, N-formyl peptide receptor 2 (Homo sapiens, UniProt P25090); test: Agonist activity at human FPR2 expressed in HEK 293 cells co-expressing Galpha15 measured every 1.5 sec for 80 sec by Fluo-4 NW staining based scanning fluorometric method; type: cell-based, HEK293
T2 sequence (P25090 whole entry): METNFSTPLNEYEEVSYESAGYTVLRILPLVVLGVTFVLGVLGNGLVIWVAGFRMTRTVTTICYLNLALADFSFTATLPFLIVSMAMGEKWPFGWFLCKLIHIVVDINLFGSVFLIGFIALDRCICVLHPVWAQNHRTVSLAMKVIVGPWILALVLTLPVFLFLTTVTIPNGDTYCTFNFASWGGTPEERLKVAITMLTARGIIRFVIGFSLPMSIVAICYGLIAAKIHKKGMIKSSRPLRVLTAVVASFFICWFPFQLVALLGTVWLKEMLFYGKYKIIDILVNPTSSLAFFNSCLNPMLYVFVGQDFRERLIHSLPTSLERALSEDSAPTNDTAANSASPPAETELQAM
In short: (§1)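 HEK293 cells were transiently co-transfected with FPR plus Gα15 (Lipofectamine 2000), then reseeded after 24 h on poly-D-lysine plates and grown one more day. Cells were loaded with Fluo-4 NW for 45 min at 37°C. Compound was added and fluorescence (ex 485/em 525 nm) read for 80 s at 1.5 s intervals. Response = maximal peak minus basal.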

[2] = molecular target: T3, Formyl peptide receptor 2 (Mus musculus, UniProt O88536); test: Agonist activity at mouse FPR2 expressed in HEK 293 cells co-expressing Galpha15 measured every 1.5 sec for 80 sec by Fluo-4 NW staining based scanning fluorometric method; type: cell-based, HEK293; in short: as §1
T3 sequence (O88536 whole entry): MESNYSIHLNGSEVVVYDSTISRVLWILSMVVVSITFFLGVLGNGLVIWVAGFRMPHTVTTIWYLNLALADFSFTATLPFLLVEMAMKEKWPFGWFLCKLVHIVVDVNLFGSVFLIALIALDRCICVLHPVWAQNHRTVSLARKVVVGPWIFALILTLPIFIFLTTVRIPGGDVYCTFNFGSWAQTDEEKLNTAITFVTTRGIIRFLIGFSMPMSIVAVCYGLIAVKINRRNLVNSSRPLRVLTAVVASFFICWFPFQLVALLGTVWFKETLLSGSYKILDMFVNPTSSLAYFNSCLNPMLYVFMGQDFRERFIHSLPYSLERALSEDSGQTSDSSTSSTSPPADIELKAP

[3] = In vivo […] in mouse assessed as reduction in LPS-induced neutrophil infiltration in BALF cells at 1 mg/kg, po relative to control; type: functional
In short: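 Mice were given LPS and dosed orally at 1 mg/kg. Neutrophils in BALF were counted, and percent inhibition was calculated.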

Cytochrome P450 3A4 = Cytochrome P450 3A4 (Homo sapiens, UniProt P08684); test: Inhibition of recombinant human CYP3A4; type: ADME
Sequence of Cytochrome P450 3A4 (P08684 whole entry): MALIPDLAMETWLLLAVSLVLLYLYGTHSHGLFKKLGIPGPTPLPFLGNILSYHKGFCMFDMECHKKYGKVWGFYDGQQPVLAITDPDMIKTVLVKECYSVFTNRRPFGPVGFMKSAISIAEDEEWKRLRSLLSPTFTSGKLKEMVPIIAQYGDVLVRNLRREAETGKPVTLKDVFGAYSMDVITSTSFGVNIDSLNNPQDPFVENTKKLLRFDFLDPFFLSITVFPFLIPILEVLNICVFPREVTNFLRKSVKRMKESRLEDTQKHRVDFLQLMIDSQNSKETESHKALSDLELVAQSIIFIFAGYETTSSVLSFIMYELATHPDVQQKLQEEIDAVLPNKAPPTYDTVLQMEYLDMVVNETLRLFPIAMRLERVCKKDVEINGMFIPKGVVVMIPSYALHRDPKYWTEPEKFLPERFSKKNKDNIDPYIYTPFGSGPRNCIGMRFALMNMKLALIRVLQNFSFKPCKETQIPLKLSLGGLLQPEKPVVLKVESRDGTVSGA

Mus musculus [4] = test: Cardioprotective activity in C57BL/6 mouse model of LAD coronary artery ligation-induced myocardial infarction assessed as reduction in LV chamber area at 100 mg/kg, po and measured after 28 days; type: functional, organism-based; settings: time 28.0 day
In short: (§2)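 Male C57BL/6 mice (10-12 weeks) underwent permanent LAD ligation. Captopril was given in drinking water (~100 mg/kg/day). Endpoints were taken at 28 days post-MI, with histomorphometry of LV cross sections for scar length.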

Mus musculus [5] = test: Cardioprotective activity in C57BL/6 mouse model of LAD coronary artery ligation-induced myocardial infarction assessed as reduction in heart weight at 100 mg/kg, po and measured after 28 days; type: functional, organism-based; settings: time 28.0 day; in short: as §2
Mus musculus [6] = test: Cardioprotective activity in C57BL/6 mouse model of LAD coronary artery ligation-induced myocardial infarction assessed as reduction in scar length at 0.3 mg/kg, po and measured after 28 days relative to control; type: functional, organism-based; settings: time 28.0 day
In short: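 Male C57BL/6 mice (10-12 weeks) underwent permanent LAD ligation under ketamine/xylazine, with shams having an untightened suture. Compound (0.3 mg/kg/d) or vehicle was given by oral gavage once daily (5 mL/kg) from post-MI day 4 for 24 days. Endpoints were taken at 28 days post-MI; scar length was quantified from LV cross sections.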

SMILES | pEC50 (fMet-Leu-Phe receptor) | pEC50 [1] | also measured
COc1cc(F)c([C@@H]2CNC(=O)[C@H]2NC(=O)Nc2ccc(C#N)cc2)c(F)c1 | 6.46 |  | 
COc1cc(F)c([C@@H]2CNC(=O)[C@H]2NC(=O)Nc2ccccc2F)c(F)c1 |  | 7.37 | 
COc1ccc(CC(C)NC(=O)Nc2ccc(Cl)cc2)cc1 (racemic) |  | 7.64 | 
COc1ccc([C@@H]2NC(=O)[C@@H]2NC(=O)Nc2ccc(Cl)cc2)cc1 (racemic) | < 5.00 | 7.92 | 
COc1cc(F)c([C@@H]2CNC(=O)[C@H]2NC(=O)Nc2ccc(C)cc2)c(F)c1 |  | 8.70 | 
COc1cc(F)c([C@@H]2CNC(=O)[C@H]2NC(=O)Nc2ncc(Cl)s2)c(F)c1 |  | 8.72 | 
COc1cnc([C@@H]2CNC(=O)[C@H]2NC(=O)Nc2ccc(F)cc2)c(F)c1 | 6.72 |  | 
COc1ccc(C2CNC(=O)C2NC(=O)Nc2ccc(Cl)cc2)cc1 (single isomer, unassigned; (+)) |  | 9.05 | 
COc1cc(F)c([C@@H]2CNC(=O)[C@H]2NC(=O)Nc2ccc(Cl)s2)c(F)c1 | 5.92 |  | pEC50 [2]: 8.85; inhibition in vivo at 1 mg/kg [3]: 84%; pIC50 (Cytochrome P450 3A4): 5.25
COc1ccc(CCNC(=O)Nc2ccc(Cl)cc2)cc1 |  | 6.00 | 
O=C(Nc1ccc(F)cc1)N[C@@H]1C(=O)NC[C@H]1c1ccc(Cl)cc1F | 7.54 | 8.51 | 
COc1cc(F)c([C@@H]2CNC(=O)[C@H]2NC(=O)Nc2ccc(F)cc2)cc1F | 7.77 |  | 
COc1cc(F)c([C@@H]2CNC(=O)[C@H]2NC(=O)Nc2cccc(F)c2)c(F)c1 | 5.77 |  | 
N#Cc1cc(F)c([C@@H]2CNC(=O)[C@H]2NC(=O)Nc2ccc(F)cc2)c(F)c1 | 4.40 | 8.01 | 
C[C@H](CS)C(=O)N1CCC[C@H]1C(=O)O |  |  | Activity (Mus musculus [4]): Active; Activity (Mus musculus [5]): Active; Activity (Mus musculus [6]): inactive
COc1ccc([C@H]2CNC(=O)[C@@H]2NC(=O)Nc2ccc(Cl)cc2)cc1 |  | 7.47 | 
COc1ccc([C@@H]2CNC(=O)[C@H]2NC(=O)Nc2ccc(Cl)cc2)cc1 |  | 10.04 | 
COc1ccc(CC(NC(=O)Nc2ccc(Cl)cc2)C(N)=O)cc1 (racemic) | < 5.00 | 8.44 | 
COc1ccc([C@@H]2NC(=O)[C@H]2NC(=O)Nc2ccc(Cl)cc2)cc1 (racemic) | < 5.00 | < 7.00 | 
COc1cc(F)c([C@@H]2CNC(=O)[C@H]2NC(=O)Nc2ccc(Cl)c(O)c2)c(F)c1 | 7.40 | 10.30 | 
COc1ccc([C@@H]2CNC(=O)[C@H]2NC(=O)Nc2ccc(Cl)cc2)cc1 (racemic) |  | 9.74 | 
COc1cc(F)c([C@@H]2CNC(=O)[C@H]2NC(=O)Nc2ccc(Cl)cc2)c(F)c1 | 6.92 |  | 
COc1cc(F)c([C@@H]2CNC(=O)[C@H]2NC(=O)Nc2ccc(F)cc2)c(F)c1 | 6.55 | 9.85 | pEC50 [2]: 8.82; inhibition in vivo at 1 mg/kg [3]: 97%; pIC50 (Cytochrome P450 3A4): < 4.70
COc1ccc([C@@H]2CNC(=O)[C@@H]2NC(=O)Nc2ccc(Cl)cc2)cc1 (racemic) |  | 9.04 | 
COc1ccc([C@@H]2CNC(=O)[C@H]2NC(=O)Nc2ccc(F)cc2)c(Cl)c1 |  | 8.40 | 
COc1ccc(CC(NC(=O)Nc2ccc(Cl)cc2)C(=O)O)cc1 (racemic) |  | 7.51 | 

Now from value to molecule, other results behind:

pEC50 (fMet-Leu-Phe receptor) | pEC50 [1] | SMILES | also measured
 | 9.05 | COc1ccc([C@@H]2CNC(=O)[C@H]2NC(=O)Nc2ccc(F)cc2)cc1F | 
 | 8.35 | COc1cc(F)c([C@@H]2CNC(=O)[C@H]2NC(=O)Nc2ccc(Cl)cn2)c(F)c1 | 
 | 8.34 | COc1ccc(C2CNC(=O)C2NC(=O)Nc2ccc(Cl)cc2)cc1 (single isomer, unassigned; (-)) | 
 | 8.24 | CCc1cc(F)c([C@@H]2CNC(=O)[C@H]2NC(=O)Nc2ccc(F)cc2)c(F)c1 | 
 | 8.85 | CNc1cc(F)c([C@@H]2CNC(=O)[C@H]2NC(=O)Nc2ccc(F)cc2)c(F)c1 | 
 | 7.85 | CCOc1cc(F)c([C@@H]2CNC(=O)[C@H]2NC(=O)Nc2ccc(F)cc2)c(F)c1 | 
6.00 | 10.11 | COc1cc(F)c([C@@H]2CNC(=O)[C@H]2NC(=O)Nc2ccc(C)c(O)c2)c(F)c1 | pEC50 [2]: 9.20; inhibition in vivo at 1 mg/kg [3]: 55%; pIC50 (Cytochrome P450 3A4): < 4.70
 | 10.07 | COc1ccc([C@@H]2CNC(=O)[C@H]2NC(=O)Nc2ccc(F)cc2)cc1 | 
 | 8.17 | COc1ccc(CC(CO)NC(=O)Nc2ccc(Cl)cc2)cc1 (racemic) | 
 | 8.80 | COc1ccc([C@@H]2CNC(=O)[C@H]2NC(=O)Nc2ccc(F)cc2)c(C)c1 | 
7.14 | 10.06 | COc1cc(F)c([C@@H]2CNC(=O)[C@H]2NC(=O)Nc2ccc(F)c(O)c2)c(F)c1 | 
6.09 |  | COc1cc(F)c([C@@H]2CNC(=O)[C@H]2NC(=O)Nc2ccc(F)c(F)c2)c(F)c1 | pEC50 [2]: 8.07; inhibition in vivo at 1 mg/kg [3]: 4.9%; pIC50 (Cytochrome P450 3A4): < 4.70
 | 9.96 | COc1ccc([C@@H]2CCNC(=O)[C@H]2NC(=O)Nc2ccc(Cl)cc2)cc1 (racemic) | 
7.02 | 9.72 | COc1cc(F)c([C@@H]2CNC(=O)[C@H]2NC(=O)Nc2ccc(Br)cc2)c(F)c1 | 
5.52 |  | COc1cc(F)c([C@@H]2CNC(=O)[C@H]2NC(=O)Nc2cc3ccccc3s2)c(F)c1 | 
6.54 |  | COc1cc(F)c([C@@H]2CNC(=O)[C@H]2NC(=O)Nc2cc(C)ns2)c(F)c1 | 
